This passage reports Ki, inhibition and IC50 results from ChEMBL document CHEMBL1135729, “Synthesis and biological evaluation of a new set of pyrazolo[1,5-c]quinazoline-2-carboxylates as novel excitatory amino acid antagonists” (J Med Chem, 2002).

Some results are limits rather than exact numbers.

The target of assay [1] is T1, Glutamate receptor ionotropic, NMDA 1 (Rattus norvegicus, UniProt P35439). Nature of the assay: Displacement of [3H]glycine from N-methyl-D-aspartate glutamate receptor 1 in rat cortical membranes. In kind it is cell membranes, Membrane. In general terms: Displacement assays read how much labelled ligand stays bound in the presence of the test substance.
The target of assay [2] is Glutamate receptor ionotropic, kainate (Rattus norvegicus) (UniProt P22756+Q01812+P42260+P42264+Q63273). The experiment in a line: Percent Inhibition of specific [3H]KA binding to Ionotropic glutamate receptor in rat cortical membranes. In kind it is cell membranes. The arrangement: concentration or dose not given beside the values. As to conditions: Membrane; concentration not given here. The procedure, abridged:
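Membranes resuspended (0.5 mg protein/mL) in 0.05 M Tris-citrate, pH 7.4, preincubated at 37 °C for 30 min, then washed three times in ice-cold buffer. Binding run on ice for 60 min with 5 nM [3H]kainate; nonspecific binding defined with 1 mM glutamate. Separation by GF/C filtration.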

Assay [3] deals with T2, Glutamate receptor ionotropic, AMPA (Rattus norvegicus, UniProt P19490+P19491+P19492+P19493). The experiment in a line: Displacement of [3H]AMPA from Ionotropic glutamate receptor AMPA in rat cortical membranes. In kind it is cell membranes, Membrane.
The next assay has as its target Glutamate NMDA receptor. Nature of the assay: Inhibition of stimulated [3H](+)-MK-801 binding to N-methyl-D-aspartate glutamate receptor in rat cortical membranes incubated with 10 uM glutamate and 0.1 uM glycine.
The species entered for assay [4] is Mus musculus. The experiment in a line: Concentration that inhibits by 50% depolarization induced by 5M AMPA. In kind it is functional. The procedure, abridged: (§1)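 Cortical wedge preparation (per Mannaioni et al.). AMPA or NMDA (5 μM) applied for 2 min every 15 min until control peaks were stable, then wedges continuously superfused with antagonist while agonist pulses continued. Afterwards, washout with antagonist-free Krebs and agonist applied every 15 min for 30-60 min to confirm recovery. dc potential between two compartments recorded via Ag/AgCl electrodes. IC50 derived against control peaks; mean ± SEM, n = 4.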

Assay [5] deals with T2, Glutamate receptor ionotropic, AMPA. The experiment in a line: Inhibition by displacing [3H]AMPA from Ionotropic glutamate receptor AMPA specific binding sites in rat cortical membranes. In kind it is cell membranes.
The species entered for assay [6] is Mus musculus. Nature of the assay: Concentration that inhibits by 50% depolarization induced by 5M NMDA. Type of assay: functional. In a few lines: as §1
The target in assay [7] is Glutamate receptor ionotropic, kainate. The experiment in a line: Inhibition of specific binding […] by displacing [3H]KA, from specific binding sites of Ionotropic glutamate receptor ionotropic kainate in rat cortical membranes. Type of assay: cell membranes, Membrane. The procedure, abridged:
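Rat cortical membranes preincubated at 0.5 mg protein/mL in 0.05 M Tris-citrate pH 7.4, 37 °C for 30 min, then washed thrice in ice-cold buffer. Binding on ice for 60 min with 5 nM [3H]kainate, 0.2-0.3 mg protein per assay. Nonspecific binding defined with 1 mM glutamate. Filtration separation.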

The target of assay [8] is T1, Glutamate receptor ionotropic, NMDA 1. The experiment in a line: Inhibition by displacing [3H]-Glycine of N-methyl-D-aspartate glutamate receptor 1 in rat cortical membranes. Type of assay: cell membranes, Membrane.
In assay [9] the target is Glutamate receptor ionotropic, AMPA (Rattus norvegicus) (UniProt P19491+P19492+P19493+P19490). The experiment in a line: Percent Inhibition by displacing [3H]AMPA from Ionotropic glutamate receptor AMPA specific binding sites in rat cortical membranes. Type of assay: cell membranes. On the set-up: concentration or dose not given beside the values. Particulars: concentration not given here.

The target of assay [10] is Glutamate receptor ionotropic, NMDA 1 (Rattus norvegicus) (UniProt P35439). The experiment in a line: (§2) Percent Inhibition by displacing [3H]glycine of N-methyl-D-aspartate glutamate receptor 1 in rat cortical membranes. In kind it is cell membranes. On the set-up: concentration or dose not given beside the values. Particulars: Membrane; concentration not given here.
For assay [11], the target named is T1, Glutamate receptor ionotropic, NMDA 1. Described as §2. Type of assay: cell membranes, Membrane.

Usually Ki stands for a dissociation constant, usually derived from enzyme kinetics or from competition with a known ligand. As a reminder, the inhibition is the share of the control response that was lost under treatment. As usually defined, the IC50 is the concentration that gives 50% inhibition. On to `O=C(O)c1cc2c3ccccc3nc(O)n2n1`, for which the results for the Ki in [1] and in [3] were 1.41 µM and 12.4 µM, respectively. The inhibition in [2] was found to be 26%. The same compound had a concentration for half-maximal inhibition (IC50) at Glutamate NMDA receptor of 10.4 µM.

On to `CCOC(=O)c1cc2c3ccccc3[nH]c(=O)n2n1`, for which the figures for the inhibition constant (Ki) in assay [1] and in [3] were 33.3 µM and 42 µM, respectively.

On to `O=Cc1ccn(-c2cc3c(cc2Cl)nc(O)n2nc(C(=O)O)cc32)c1`, for which the results for the IC50 (in the assay filed under Mus musculus [4]; in the assay listed under Mus musculus [6]; in assay [7]) were 0.5 µM, 25 µM and 5.5 µM, respectively. Besides, the inhibitory constant (Ki) worked out at 0.27 µM in assay [5] and 8.2 µM in [8].

With `CCOC(=O)c1cc2c3cc(N)c(Cl)cc3nc(O)n2n1`, the inhibition stood at 11% in assay [2], 33% in assay [9] and 40% in assay [10].

`CCOC(=O)c1cc2n(n1)C(C(=O)O)Nc1ccccc1-2` (stereo not given): the inhibition was determined as 0% in assay [2], 12% in assay [9] and 15% in assay [10].

In the case of `O=C(O)c1cc2c3cc([N+](=O)[O-])c(Cl)cc3[nH]c(=O)n2n1`, the Ki in assay [3] stood at 0.74 µM; in [11], 1.1 µM. The compound further showed a 50% inhibitory concentration (IC50) in assay [7] of 23 µM.

For `O=C(O)c1cc2c3ccc(Cl)cc3nc(O)n2n1`, the values for the inhibitory constant (Ki) in assay [1] and in assay [3] were 0.48 µM and 2.3 µM, respectively. Besides, the IC50 in [7] was 60 µM.

Turning to `CCOC(=O)c1cc2c3ccc(Cl)cc3[nH]c(=O)n2n1`, the inhibitory constant (Ki) in assay [1] stood at 26.5 µM; in assay [3], 72 µM.

In assay [8], `O=C(O)c1nc2c(=O)[nH]c3cc(Cl)c(-n4cnnc4)cc3n2n1` [TQX-173] came in with a Ki of 33.5 µM.

As for `CCOC(=O)c1cc2c3ccccc3nc(O)n2n1`, the inhibition in assay [2] amounted to 12%.

For `CCOC(=O)c1cc2c3cc(-n4ccc(C=O)c4)c(Cl)cc3nc(O)n2n1`, the inhibition in [2] turned out to be 29%. Also, the results for the half-maximal inhibitory concentration (IC50) in the assay filed under Mus musculus [4] and in the assay listed under Mus musculus [6] were 1 µM and greater than 50 µM, respectively. For the same compound, the Ki in [5] was 1.4 µM; in [8], 57 µM.

For `CCOC(=O)c1cc2c3cc(N)ccc3nc(O)n2n1`, the inhibition in assay [2] came to 30%; in [9], 27%; in [10], 30%.

Consider `O=C(O)C1=NN2C(=O)Nc3cc(Cl)ccc3C2C1` (stereo not given), for which the Ki in [1] worked out at 0.24 µM; in [3] it was 7.2 µM. The compound also had an inhibition in [2] of 20%.

As to `O=C(O)c1cc2c3cc([N+](=O)[O-])ccc3nc(O)n2n1`, the inhibition in assay [2] is 24%; in [10], 35%. This compound also displayed an inhibitory constant (Ki) in [3] of 26 µM.

For the compound `O=C(O)C1=NN2C(=O)Nc3cc(Cl)c(Cl)cc3C2C1` (stereo not given), the inhibition in assay [2] is 17%. Moreover, the Ki in assay [3] was 2.65 µM; in [8], 0.19 µM.

For `COC(=O)C1=NN2C(=O)Nc3ccccc3C2C1` (stereo not given), the inhibition in [2] came to 0%; in assay [9], 29%; in [10], 40%.

As for `O=C(O)C1=NN2C(=O)Nc3ccccc3C2C1` (stereo not given), the figures for the Ki in assay [1] and in [3] were 2 µM and 96 µM, respectively. This compound displayed a half-maximal inhibitory concentration (IC50) in assay [7] of 19.5 µM.

With `COC(=O)c1cc2c3cc(Cl)c(Cl)cc3nc(O)n2n1`, in [1], affinity was put at a Ki of 1.3 µM. In addition, the inhibition in [2] stood at 10%; in [9], 42%.

As to `COC(=O)C1=NN2C(=O)Nc3cc(Cl)c(Cl)cc3C2C1` (stereo not given), the Ki in assay [1] was determined as 4 µM; in [3], 8.5 µM. The compound further returned an inhibition in assay [2] of 9%.

Take `COC(=O)C1=NN2C(=O)Nc3cc(Cl)ccc3C2C1` (stereo not given): the values for the inhibition constant (Ki) in assay [1] and in [3] were 10.6 µM and 17.3 µM, respectively. Moreover, the inhibition in assay [2] was 3%.

For `CCOC(=O)c1cc2c3cc([N+](=O)[O-])c(Cl)cc3nc(O)n2n1`, the inhibition in [2] was 23%.

Take `CCOC(=O)c1cc2c3cc([N+](=O)[O-])ccc3nc(O)n2n1`: the inhibition in assay [2] was 4%; in assay [9], 27%; in assay [10], 15%.

For the compound `O=C(O)c1cc2n(n1)C(C(=O)O)Nc1ccccc1-2` (stereo not given), the inhibition turned out to be 11% in assay [2], 0% in [9] and 35% in [10].

`CCOC(=O)c1cc2c3ccc(Cl)cc3nc(O)n2n1`: the inhibition in assay [2] is 15%.

With `O=C(O)c1cc2c3cc(Cl)c(Cl)cc3[nH]c(=O)n2n1`, the values for the inhibition constant Ki in [1] and in assay [3] were 0.16 µM and 2.4 µM, respectively. This compound also yielded an IC50 in assay [7] of 41 µM.

For `CCOC(=O)c1cc2n(n1)C(C(=O)O)Nc1cc(Cl)ccc1-2` (stereo not given), the figures for the inhibition in assay [2], in assay [9] and in assay [10] were 1%, 6% and 5%, respectively.

For the compound `CCOC(=O)c1cc2c3cc(-n4cnnc4)c(Cl)cc3nc(O)n2n1`, the inhibition in [2] was 38%; in [10], 18%. Moreover, the IC50 is 1.75 µM in the assay listed under Mus musculus [4] and greater than 50 µM in the assay listed under Mus musculus [6]. Further, the inhibition constant Ki in assay [3] amounted to 0.87 µM.

`O=C(O)c1cc2c3cc(-n4cnnc4)c(Cl)cc3[nH]c(=O)n2n1`: the Ki in assay [3] was determined as 0.14 µM. The compound also had a concentration for half-maximal inhibition (IC50) in the assay listed under Mus musculus [6] of 20 µM.

On to `CCOC(=O)c1cc2c3cc([N+](=O)[O-])c(Cl)cc3[nH]c(=O)n2n1`, for which the inhibition constant Ki in [1] was determined as 10.6 µM; in assay [3] it was 8.2 µM.

Take `O=C(O)c1cc2n(n1)C(C(=O)O)Nc1cc(Cl)ccc1-2` (stereo not given): the inhibition is 13% in assay [2], 7% in [9] and 25% in assay [10].
